Holding throughout (type): functional
The test system of one test is MCF7. The experiment in a line: Growth inhibition of human MCF7 cells after 48 hrs by sulforhodamine B assay. To be noted: MCF7, 48 h. The method, boiled down:
(§1)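 SRB assay in MCF-7, NCI-H460 (5.0 × 10⁴ cells/mL) and A375-C5 (7.5 × 10⁴ cells/mL) grown in RPMI-1640 with 5% FBS. Cells attached overnight, then were exposed 48 h to five serial dilutions (top 150 or 50 µM; DMSO ≤0.25%). Cells were TCA-fixed, SRB-stained and read at A492. GI₅₀ taken from dose-response curves. Mean ± SEM, ≥3 independent experiments in duplicate.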
On the technique in general: In SRB staining, fixed cells bind dye roughly in proportion to their protein.

Test [1] can be described thus: Growth inhibition of human A375-C5 cells after 48 hrs by sulforhodamine B assay. The following applies: A375-C5, 48 h. In outline:
as §1

The subject of test [2] is NCI-H460. Kind of test: Growth inhibition of human NCI-H460 cells after 48 hrs by sulforhodamine B assay. To be noted: NCI-H460, 48 h. In outline:
as §1

For test [3], the system named is NCI-H460. The experiment in a line: Cell cycle arrest in human NCI-H460 cells assessed as decrease in cell accumulation in S phase at 4.1 uM after 48 hrs by propidium iodide staining-based flow cytometry.
Test [4] deals with NCI-H460. The experiment in a line: Cell cycle arrest in human NCI-H460 cells assessed as decrease in cell accumulation in G2/M phase at 4.1 uM after 48 hrs by propidium iodide staining-based flow cytometry.
Test [5] deals with NCI-H460. Kind of test: Cell cycle arrest in human NCI-H460 cells assessed as increase in cell accumulation in G1 phase at 4.1 uM after 48 hrs by propidium iodide staining-based flow cytometry. For orientation: A flow cytometer gives signals particle by particle.
The test system of test [6] is NCI-H460. The experiment in a line: Induction of apoptosis in human NCI-H460 cells assessed as apoptotic cells at 4.1 uM after 48 hrs using annexin-V FITC/PI staining by flow cytometry (reference value: 8.4 to 11.2%).
Test [7] relates to NCI-H460. The experiment in a line: Cell cycle arrest in human NCI-H460 cells assessed as decrease in cell accumulation in S phase at 6.8 uM after 48 hrs by propidium iodide staining-based flow cytometry.
In test [8] the test system is NCI-H460. Kind of test: Cell cycle arrest in human NCI-H460 cells assessed as decrease in cell accumulation in G2/M phase at 6.8 uM after 48 hrs by propidium iodide staining-based flow cytometry.
Test [9] concerns NCI-H460. Kind of test: Induction of apoptosis in human NCI-H460 cells assessed as apoptotic cells at 6.8 uM after 48 hrs using annexin-V FITC/PI staining by flow cytometry (reference value: 8.4 to 11.2%).
The test system of test [10] is NCI-H460. Kind of test: Cell cycle arrest in human NCI-H460 cells assessed as increase in cell accumulation in G1 phase at 6.8 uM after 48 hrs by propidium iodide staining-based flow cytometry.
The subject of test [11] is NCI-H460. Kind of test: Cell cycle arrest in human NCI-H460 cells assessed as decrease in cell accumulation in G2/M phase at 3.9 uM after 48 hrs by propidium iodide staining-based flow cytometry.
For test [12], the system named is NCI-H460. Kind of test: Cell cycle arrest in human NCI-H460 cells assessed as increase in cell accumulation in G1 phase at 3.9 uM after 48 hrs by propidium iodide staining-based flow cytometry.
In test [13] the test system is NCI-H460. The experiment in a line: Cell cycle arrest in human NCI-H460 cells assessed as decrease in cell accumulation in S phase at 3.9 uM after 48 hrs by propidium iodide staining-based flow cytometry.
For test [14], the system named is NCI-H460. Kind of test: Induction of apoptosis in human NCI-H460 cells assessed as apoptotic cells at 3.9 uM after 48 hrs using annexin-V FITC/PI staining by flow cytometry (reference value: 8.4 to 11.2%).
Test [15] concerns NCI-H460. The experiment in a line: Cell cycle arrest in human NCI-H460 cells assessed as decrease in cell accumulation in G2/M phase at 2.7 uM after 48 hrs by propidium iodide staining-based flow cytometry.
The test system of test [16] is NCI-H460. Kind of test: Induction of apoptosis in human NCI-H460 cells assessed as apoptotic cells at 2.7 uM after 48 hrs using annexin-V FITC/PI staining by flow cytometry (reference value: 8.4 to 11.2%).
Test [17] relates to NCI-H460. The experiment in a line: Cell cycle arrest in human NCI-H460 cells assessed as decrease in cell accumulation in S phase at 2.7 uM after 48 hrs by propidium iodide staining-based flow cytometry.
Test [18] concerns NCI-H460. Kind of test: Cell cycle arrest in human NCI-H460 cells assessed as increase in cell accumulation in G1 phase at 2.7 uM after 48 hrs by propidium iodide staining-based flow cytometry.
The test system of test [19] is NCI-H460. The experiment in a line: Induction of apoptosis in human NCI-H460 cells assessed as apoptotic cells at 12.6 uM after 48 hrs using annexin-V FITC/PI staining by flow cytometry (reference value: 8.4 to 11.2%).
Test [20] deals with NCI-H460. The experiment in a line: Cell cycle arrest in human NCI-H460 cells assessed as decrease in cell accumulation in G2/M phase at 12.6 uM after 48 hrs by propidium iodide staining-based flow cytometry.
Test [21] concerns NCI-H460. The experiment in a line: Cell cycle arrest in human NCI-H460 cells assessed as decrease in cell accumulation in S phase at 12.6 uM after 48 hrs by propidium iodide staining-based flow cytometry.
Test [22] relates to NCI-H460. The experiment in a line: Cell cycle arrest in human NCI-H460 cells assessed as increase in cell accumulation in G1 phase at 12.6 uM after 48 hrs by propidium iodide staining-based flow cytometry.
In test [23] the test system is NCI-H460. Kind of test: Induction of apoptosis in human NCI-H460 cells assessed as apoptotic cells at 4.9 uM after 48 hrs using annexin-V FITC/PI staining by flow cytometry (reference value: 8.4 to 11.2%).
For test [24], the system named is NCI-H460. The experiment in a line: Cell cycle arrest in human NCI-H460 cells assessed as increase in cell accumulation in G1 phase at 4.9 uM after 48 hrs by propidium iodide staining-based flow cytometry.
Test [25] has as its system NCI-H460. Kind of test: Cell cycle arrest in human NCI-H460 cells assessed as decrease in cell accumulation in S phase at 4.9 uM after 48 hrs by propidium iodide staining-based flow cytometry.
Test [26] relates to NCI-H460. Kind of test: Cell cycle arrest in human NCI-H460 cells assessed as decrease in cell accumulation in G2/M phase at 4.9 uM after 48 hrs by propidium iodide staining-based flow cytometry.

Activity calls are given as the source filed them. The rule behind the calls is not given here.

As for `CC1Oc2c(O)c(O)c3c(=O)cc(-c4ccccc4)oc3c2C1(C)C` (configuration not stated), the GI50 (in general, the concentration giving 50% growth inhibition) was 43.7 µM with MCF7, 47.7 µM in test [1] and 40.6 µM in the test on NCI-H460 [2].
Regarding `CC(C)=CCC/C(C)=C/COc1cc2oc(-c3ccccc3)cc(=O)c2c(O)c1O`, the GI50 is 4.4 µM in the test with MCF7, 5.3 µM in [1] and 4.1 µM with NCI-H460 [2]. For the same compound, the result with NCI-H460 [3] and in the test with NCI-H460 [4] was Active. For the same compound, the values for the Activity with NCI-H460 [5] and in the test with NCI-H460 [6] were over 10% and 18.8%, respectively.
Take `CC(C)=CCOc1cc2oc(-c3ccccc3)cc(=O)c2c(O)c1O`: the figures for the 50% growth inhibitory concentration (GI50) (with MCF7; in test [1]; with NCI-H460 [2]) were 9.1 µM, 9.2 µM and 6.8 µM, respectively. The outcome in the test on NCI-H460 [7] and with NCI-H460 [8] was Active. Moreover, the Activity was 9.1% with NCI-H460 [9] and over 10% in the test with NCI-H460 [10].
Take `CC1Oc2ccc3c(=O)c(O)c(-c4ccccc4)oc3c2C1(C)C` (configuration not stated): the GI50 in the test on MCF7 was found to be 4.5 µM; in [1], 7.6 µM; in the test on NCI-H460 [2], 3.9 µM. The result with NCI-H460 [11], in the test on NCI-H460 [12] and in the test on NCI-H460 [13] was Active. In addition, in the test on NCI-H460 [14], the Activity was found to be 9.5%.
As for `CC(C)=CCOc1c(OCC=C(C)C)c(O)c2c(=O)cc(-c3ccccc3)oc2c1CC=C(C)C`, the GI50 (with MCF7; in test [1]; in the test on NCI-H460 [2]) was over 150 µM each time.
Turning to `CC(C)=CCOc1cc2oc(-c3ccccc3)cc(=O)c2c(O)c1OCC=C(C)C`, the GI50 (in the test with MCF7; in test [1]; in the test on NCI-H460 [2]) was over 150 µM in each case.
For `CC(C)=CCC/C(C)=C/COc1c(OC/C=C(\C)CCC=C(C)C)c(O)c2c(=O)cc(-c3ccccc3)oc2c1C/C=C(\C)CCC=C(C)C`, the GI50 (in the test with MCF7; in test [1]; in the test with NCI-H460 [2]) was over 150 µM throughout.
`CC(C)=CCC/C(C)=C/COc1ccc2c(=O)c(OC/C=C(\C)CCC=C(C)C)c(-c3ccccc3)oc2c1`: the GI50 was 66.5 µM in the test on MCF7, 58.5 µM in [1] and 55 µM with NCI-H460 [2].
Regarding `CC1(C)CCc2c(ccc3c(=O)c(O)c(-c4ccccc4)oc23)O1`, the GI50 came out at 3.7 µM in the test on MCF7, 2.3 µM in test [1] and 2.7 µM in the test on NCI-H460 [2]. Further, the outcome in the test with NCI-H460 [15], in the test on NCI-H460 [17] and with NCI-H460 [18] was Active. For the same compound, in the test with NCI-H460 [16], the Activity is on record as 13.1%.
In the case of `CC(C)=CCC/C(C)=C/COc1cc2oc(-c3ccccc3)cc(=O)c2c(O)c1OC/C=C(\C)CCC=C(C)C`, the GI50 (in the test on MCF7; in [1]; in the test on NCI-H460 [2]) was over 150 µM in each case.
For `CC(C)=CCOc1ccc2c(=O)c(O)c(-c3ccccc3)oc2c1`, the Activity in the test on NCI-H460 [19] stood at 11.9%. In addition, the results for the concentration for 50% growth inhibition (GI50) (in the test with MCF7; in test [1]; with NCI-H460 [2]) were 14 µM, 30.3 µM and 12.6 µM, respectively. Moreover, the outcome with NCI-H460 [20], with NCI-H460 [21] and in the test with NCI-H460 [22] was Active.
As for `CC(C)=CCOc1ccc2c(=O)c(OCC=C(C)C)c(-c3ccccc3)oc2c1`, the values for the GI50 (in the test with MCF7; in test [1]; in the test with NCI-H460 [2]) were 63.3 µM, 59 µM and 51.9 µM, respectively.
On to `O=c1c(O)c(-c2ccccc2)oc2cc(O)ccc12` [3,7-DIHYDROXYFLAVONE], for which the figures for the GI50 (in the test on MCF7; in [1]; with NCI-H460 [2]) were 17.4 µM, 23 µM and 15.4 µM, respectively.
The matching figures for `O=c1cc(-c2ccccc2)oc2cc(O)c(O)c(O)c12` [BAICALEIN]: 32.8 µM, 7.7 µM and 26.7 µM.
As to `CC1(C)CCc2c(c(O)c(O)c3c(=O)cc(-c4ccccc4)oc23)O1`, the GI50 in the test on MCF7 is 21 µM; in test [1], 27.4 µM; in the test on NCI-H460 [2], 17.7 µM.
As to `CC(C)=CCC/C(C)=C/COc1ccc2c(=O)c(O)c(-c3ccccc3)oc2c1`, the GI50 came out at 6.4 µM in the test with MCF7, 7.2 µM in test [1] and 4.9 µM in the test on NCI-H460 [2]. Moreover, the Activity in the test with NCI-H460 [23] is listed as 12%. For the same compound, the outcome with NCI-H460 [24], in the test with NCI-H460 [25] and with NCI-H460 [26] was Active.
